Tests used:
GluN1/GluN2C [1] = target: T1, GluN1/GluN2C (Rattus norvegicus, UniProt P35439+Q00961); assay: Two electrode voltage clamp recording, Xenopus oocytes; assay type: cell-based
Summary of the method: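 Xenopus oocytes expressing GluN1/GluN2 (1:2 cRNA) were clamped at −40 mV at 23 °C, 2–5 days post-injection, with 30 μM glycine in all solutions. Test compound was applied at increasing concentrations during saturating 100 μM glutamate/30 μM glycine. […] Data came from 5–22 oocytes, 2–3 batches.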

GluN1/GluN2B [2] = target: T2, GluN1/GluN2B (Rattus norvegicus, UniProt P35439+Q00960); conditions: cited from earlier work
T2 sequence (Q00960 27-1482, other chains not shown): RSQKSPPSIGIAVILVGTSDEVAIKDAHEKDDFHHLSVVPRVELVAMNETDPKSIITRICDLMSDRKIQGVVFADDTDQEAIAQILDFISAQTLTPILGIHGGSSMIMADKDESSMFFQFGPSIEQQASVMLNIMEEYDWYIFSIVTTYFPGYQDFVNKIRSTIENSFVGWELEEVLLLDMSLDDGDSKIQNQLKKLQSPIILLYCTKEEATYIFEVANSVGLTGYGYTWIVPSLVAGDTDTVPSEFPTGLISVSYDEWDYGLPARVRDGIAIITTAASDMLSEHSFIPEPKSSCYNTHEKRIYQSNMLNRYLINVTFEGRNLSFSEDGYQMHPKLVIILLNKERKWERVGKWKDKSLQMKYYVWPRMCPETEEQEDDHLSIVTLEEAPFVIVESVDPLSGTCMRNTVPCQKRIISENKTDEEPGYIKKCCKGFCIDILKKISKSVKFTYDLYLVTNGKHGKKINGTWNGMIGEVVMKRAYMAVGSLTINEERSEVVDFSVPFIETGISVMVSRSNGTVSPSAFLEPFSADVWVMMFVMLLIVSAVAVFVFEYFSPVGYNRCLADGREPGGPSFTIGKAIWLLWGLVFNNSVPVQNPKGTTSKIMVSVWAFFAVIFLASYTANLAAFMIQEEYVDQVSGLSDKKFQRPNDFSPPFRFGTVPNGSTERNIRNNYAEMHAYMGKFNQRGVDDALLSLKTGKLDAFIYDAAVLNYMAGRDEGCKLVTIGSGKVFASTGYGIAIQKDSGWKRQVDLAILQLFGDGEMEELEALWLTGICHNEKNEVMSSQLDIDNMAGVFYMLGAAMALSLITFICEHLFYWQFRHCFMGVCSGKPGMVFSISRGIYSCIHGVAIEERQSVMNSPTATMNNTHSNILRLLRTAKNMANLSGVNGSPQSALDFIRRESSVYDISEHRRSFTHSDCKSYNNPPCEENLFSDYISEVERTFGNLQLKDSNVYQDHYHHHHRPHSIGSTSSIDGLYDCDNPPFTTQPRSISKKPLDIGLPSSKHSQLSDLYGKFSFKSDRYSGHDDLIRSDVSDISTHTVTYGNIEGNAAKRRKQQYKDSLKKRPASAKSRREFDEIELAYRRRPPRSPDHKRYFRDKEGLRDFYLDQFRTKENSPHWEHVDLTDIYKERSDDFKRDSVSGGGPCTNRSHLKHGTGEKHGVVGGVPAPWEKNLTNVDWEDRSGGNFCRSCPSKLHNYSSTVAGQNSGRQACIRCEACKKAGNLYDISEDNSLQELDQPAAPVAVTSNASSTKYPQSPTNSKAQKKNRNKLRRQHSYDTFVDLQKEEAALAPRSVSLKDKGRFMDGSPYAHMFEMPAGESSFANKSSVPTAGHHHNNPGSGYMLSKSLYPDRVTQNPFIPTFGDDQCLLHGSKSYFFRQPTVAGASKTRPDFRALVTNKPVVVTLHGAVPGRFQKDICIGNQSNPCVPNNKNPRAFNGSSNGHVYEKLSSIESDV

GluN1/GluN2C [3] = target: T1, GluN1/GluN2C; conditions: cited from earlier work
GluN1/GluN2B [4] = target: T2, GluN1/GluN2B; conditions: cited from earlier work; remark: listed apart in the source
GluN1/GluN2D [5] = target: T3, GluN1/GluN2D (Rattus norvegicus, UniProt P35439+Q62645); assay: Two electrode voltage clamp recording, Xenopus oocytes; assay type: cell-based
GluN1/GluN2A [6] = target: T4, GluN1/GluN2A (Rattus norvegicus, UniProt P35439+Q00959); conditions: cited from earlier work
T4 sequence (Q00959 23-1464, other chains not shown): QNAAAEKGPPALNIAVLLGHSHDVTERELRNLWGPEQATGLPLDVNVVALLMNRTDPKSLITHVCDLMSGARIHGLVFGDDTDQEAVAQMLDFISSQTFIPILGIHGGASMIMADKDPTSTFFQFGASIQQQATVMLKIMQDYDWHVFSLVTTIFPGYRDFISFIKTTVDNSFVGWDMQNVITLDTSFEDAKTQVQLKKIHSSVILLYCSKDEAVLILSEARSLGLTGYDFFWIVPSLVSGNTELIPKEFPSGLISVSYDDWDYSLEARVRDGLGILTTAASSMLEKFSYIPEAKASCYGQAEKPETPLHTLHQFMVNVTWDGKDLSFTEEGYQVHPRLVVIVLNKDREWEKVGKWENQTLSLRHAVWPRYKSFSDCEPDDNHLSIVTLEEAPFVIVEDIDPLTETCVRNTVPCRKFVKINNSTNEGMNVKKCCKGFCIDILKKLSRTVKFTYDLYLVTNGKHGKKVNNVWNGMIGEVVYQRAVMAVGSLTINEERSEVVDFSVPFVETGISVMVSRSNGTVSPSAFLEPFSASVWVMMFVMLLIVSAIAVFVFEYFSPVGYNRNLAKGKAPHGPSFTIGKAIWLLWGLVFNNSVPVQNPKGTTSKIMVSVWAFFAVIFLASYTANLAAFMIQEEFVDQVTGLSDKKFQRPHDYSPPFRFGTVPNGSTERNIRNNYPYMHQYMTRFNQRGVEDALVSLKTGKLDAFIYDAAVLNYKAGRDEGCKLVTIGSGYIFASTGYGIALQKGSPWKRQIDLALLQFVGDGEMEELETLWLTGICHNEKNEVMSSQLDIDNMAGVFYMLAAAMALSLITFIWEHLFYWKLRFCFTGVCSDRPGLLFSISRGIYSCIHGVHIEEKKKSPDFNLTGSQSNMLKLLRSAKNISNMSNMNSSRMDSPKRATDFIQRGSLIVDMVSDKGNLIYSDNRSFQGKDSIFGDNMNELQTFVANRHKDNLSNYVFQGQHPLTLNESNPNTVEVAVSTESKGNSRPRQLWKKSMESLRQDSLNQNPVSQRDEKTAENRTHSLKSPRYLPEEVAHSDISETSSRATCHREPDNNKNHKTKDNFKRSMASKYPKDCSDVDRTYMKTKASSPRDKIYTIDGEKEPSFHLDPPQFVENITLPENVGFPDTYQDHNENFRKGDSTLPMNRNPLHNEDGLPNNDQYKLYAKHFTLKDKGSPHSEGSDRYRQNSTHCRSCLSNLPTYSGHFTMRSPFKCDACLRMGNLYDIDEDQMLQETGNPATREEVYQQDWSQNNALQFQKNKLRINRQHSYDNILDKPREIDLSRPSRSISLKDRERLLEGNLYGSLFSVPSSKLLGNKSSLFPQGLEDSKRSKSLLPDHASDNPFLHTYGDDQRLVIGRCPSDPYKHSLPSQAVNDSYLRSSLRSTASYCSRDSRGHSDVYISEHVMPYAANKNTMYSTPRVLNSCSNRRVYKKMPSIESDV

GluN1/GluN2A [7] = target: T4, GluN1/GluN2A; conditions: cited from earlier work; remark: listed apart in the source
[8] = test system: GluN2C- and GluN2D-containing NMDARs; assay: Two electrode voltage clamp recording, Xenopus oocytes, CIQ-sensitive subunits; assay type: cell-based, rat
GluN1/GluN2D [9] = target: T3, GluN1/GluN2D; conditions: cited from earlier work
GluN1/GluN2B [10] = target: T2, GluN1/GluN2B; assay: Two electrode voltage clamp recording, Xenopus oocytes; assay type: cell-based; conditions: read-out: response, % of control
Summary of the method: (§1)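 Defolliculated stage V–VI Xenopus laevis oocytes were injected with GluN1 and GluN2 cRNA at a 1:2 ratio (0.2–10 ng total) and recorded 2–5 days later at 23 °C by two-electrode voltage clamp at −40 mV, with gravity-fed solutions. Currents evoked by 100 μM glutamate plus 30 μM glycine were measured with 100 μM test compound, as % of control; n = 6 oocytes.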

GluN1/GluN2A [11] = target: T4, GluN1/GluN2A; assay: as above; assay type: cell-based; conditions: read-out: response, % of control
Summary of the method: as §1

[12] = saturating glutamate and glycine, oocytes

T1 sequence (Q00961 20-1237, other chains not shown): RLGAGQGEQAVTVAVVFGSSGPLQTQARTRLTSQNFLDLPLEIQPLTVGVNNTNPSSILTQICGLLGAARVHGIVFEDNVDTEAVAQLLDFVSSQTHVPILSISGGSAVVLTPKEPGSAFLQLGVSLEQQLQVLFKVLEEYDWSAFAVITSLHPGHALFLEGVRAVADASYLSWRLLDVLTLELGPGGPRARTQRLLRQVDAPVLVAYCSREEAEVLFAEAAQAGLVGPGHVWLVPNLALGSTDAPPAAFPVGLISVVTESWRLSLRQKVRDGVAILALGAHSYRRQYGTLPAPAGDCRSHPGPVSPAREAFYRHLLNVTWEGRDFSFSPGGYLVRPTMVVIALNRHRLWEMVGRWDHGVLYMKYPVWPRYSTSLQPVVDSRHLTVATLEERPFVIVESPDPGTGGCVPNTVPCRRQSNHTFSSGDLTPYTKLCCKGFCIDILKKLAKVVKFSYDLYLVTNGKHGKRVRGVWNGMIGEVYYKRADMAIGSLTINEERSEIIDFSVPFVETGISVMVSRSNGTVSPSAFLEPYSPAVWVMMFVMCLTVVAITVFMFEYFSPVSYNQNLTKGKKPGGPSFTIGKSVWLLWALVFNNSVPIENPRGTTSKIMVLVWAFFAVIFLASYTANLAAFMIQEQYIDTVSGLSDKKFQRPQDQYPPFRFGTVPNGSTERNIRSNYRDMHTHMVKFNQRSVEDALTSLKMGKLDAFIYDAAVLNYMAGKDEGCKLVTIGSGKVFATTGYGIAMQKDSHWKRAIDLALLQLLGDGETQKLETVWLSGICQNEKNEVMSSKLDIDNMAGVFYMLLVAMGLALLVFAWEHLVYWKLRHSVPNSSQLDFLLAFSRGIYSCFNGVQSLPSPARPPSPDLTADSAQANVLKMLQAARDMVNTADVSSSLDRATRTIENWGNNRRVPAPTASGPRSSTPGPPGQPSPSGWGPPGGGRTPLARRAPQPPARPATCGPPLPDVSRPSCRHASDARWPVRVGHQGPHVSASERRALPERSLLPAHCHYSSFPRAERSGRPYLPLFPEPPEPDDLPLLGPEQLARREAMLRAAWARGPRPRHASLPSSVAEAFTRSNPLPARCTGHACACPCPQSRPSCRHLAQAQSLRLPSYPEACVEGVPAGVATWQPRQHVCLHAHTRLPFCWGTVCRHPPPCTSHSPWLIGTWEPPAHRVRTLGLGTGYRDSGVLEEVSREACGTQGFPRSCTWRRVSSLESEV

Compound: COc1ccc(OCC2c3cc(OC)c(OC)cc3CCN2C(=O)c2cccc(Cl)c2)cc1 (single isomer, unassigned; (+)) [CIQ, (+)-(3-chlorophenyl)(6,7-dimethoxy-1-((4-methoxyphenoxy)methyl)-3,4-dihydroisoquinolin-2(1H)-yl)methanone]
- potentiation, % of control (GluN1/GluN2C [1]; [12]): 340% ± 27%
- effect at low agonist concentrations (GluN1/GluN2B [2]): no effect
- effect on the deactivation time course following glutamate removal (GluN1/GluN2C [3]): modest effects
- effect on the deactivation time course following glutamate removal (GluN1/GluN2B [4]): no detectable effect
- potentiation, % of control (GluN1/GluN2D [5]; [12]): 281% ± 10%
- effect on the deactivation time course following glutamate removal (GluN1/GluN2A [6]): no detectable effect
- effect at low agonist concentrations (GluN1/GluN2A [7]): no effect
- enhancement of the response at EC30 glutamate and glycine ([8]; EC30 concentrations of glutamate and glycine): ≤ 5 fold
- enhancement of the response to maximally effective glutamate and glycine ([8]; maximally effective agonist): 2 fold
- effect on the deactivation time course following glutamate removal (GluN1/GluN2D [9]): no detectable effect

Compound: CNC(=O)N1N=C(c2ccc(N)cc2)c2cc3c(cc2CC1C)OCO3 (centres unmarked) [GYKI 53655]
- remaining activity at 100 µM (GluN1/GluN2B [10]): 107%
- IC50 (GluN1/GluN2C [1]): 143 µM
- remaining activity at 100 µM (GluN1/GluN2A [11]): 104%
- IC50 (GluN1/GluN2D [5]): 133 µM

From paper PMC7967294 (ACS chemical neuroscience, 2020)
